Measured values collected from several papers.
Lines come from different studies, so protocols differ.
Target: Dual specificity tyrosine-phosphorylation-regulated kinase 1A (DYRK1A, Homo sapiens, UniProt Q13627)

| Structure (SMILES) | test | setting | quantity | value |
| --- | --- | --- | --- | --- |
| C[C@@H]1CN(c2cc(-c3nn(C)c4ccc(OC5(C)CC5)cc34)ncn2)C[C@H](C)O1 | cell-free assay, competition with immobilised ligand | 1 µM | remaining binding | 81% |
| COc1cccc(CCNc2nc3cc(C(=O)O)ccc3c3cncnc23)c1 | enzyme activity, inhibitor, radiometric | 1 µM | remaining activity | 40% |
| N#CCCc1ccc2c(c1)-c1[nH]c3ccc([N+](=O)[O-])cc3c1CC(=O)N2 | cell-free assay | 0.5 µM | remaining signal | 85.9% |
| Cc1c[nH]c2nccc(Oc3c(F)cc(Nc4cc(Cl)nc(N)n4)cc3F)c12 | cell-free assay, competition with immobilised ligand | 0.1 µM | remaining binding | 88% |
| CCCS(=O)(=O)Nc1ccc(F)c(C(=O)c2c[nH]c3ncc(-c4ccc(Cl)cc4)cc23)c1F | enzyme activity, inhibitor | 1 µM | inhibition | < 10% |
| O=C(O)c1ccc2c(c1)nc(Nc1ccc(F)c(Cl)c1)c1ncncc12 | enzyme activity, inhibitor, radiometric | 1 µM | remaining activity | 1% |
| Cn1c2c(c3ccc(Cl)c(Cl)c31)C(C#N)C1(CCN(C(=O)OC(C)(C)C)CC1)NC2=O (racemic) | thermal stability, DSF | 10 µM | ΔTm | -0.8 °C |
| Cc1cc(NC(=O)c2cccc3cc(-c4cccc5[nH]nc(N)c45)ccc23)ccc1F | enzyme activity, inhibitor | 0.1 µM | activity vs control | 110% |
| CNc1cccc2cc(C(=O)Nc3ccc(C(=O)O)cc3)c(=O)[nH]c12 | enzyme activity, inhibitor | 10 µM | inhibition | 28% |
| Cn1c2c(Cl)c(Cl)ccc2c2cc[nH]c(=O)c21 | thermal stability, DSF | 10 µM | ΔTm | 2.6 °C |
| CS(=O)(=O)CCNCc1ccc(-c2ccc3ncnc(Nc4ccc(OCc5cccc(F)c5)c(Cl)c4)c3c2)o1 | cell-free assay | 0.5 µM | remaining signal | 101% |
| CC(=O)N1CCC(c2ccc(C(=O)NC(=N)N)cc2C(F)(F)F)CC1 | cell-free assay, competition with immobilised ligand | 1 µM | remaining binding | 74% |
| O=C(O)c1ccc2c(c1)nc(Nc1cccc(F)c1)c1ncncc12 | enzyme activity, inhibitor, radiometric | 1 µM | remaining activity | 1% |
| Cc1ccc(NC(=O)c2ccc(C)c(C(F)(F)F)c2)cc1C#Cc1nn(C2CCC(O)CC2)c2ncnc(N)c12 (stereo not shown) | cell-free assay | 10 µM | remaining signal | 95% |
| O=C1NC(c2ccccn2)Sc2ccccc21 (stereo not shown) | cell-free assay, competition with immobilised ligand | 1 µM | remaining binding | 100% |
| O=C(O)c1ccc2c(c1)nc(NCCc1cccc(Cl)c1)c1ccncc12 | enzyme activity, inhibitor, radiometric | 1 µM | remaining activity | 17% |

| Structure (SMILES) | test | setting | quantity | value |
| --- | --- | --- | --- | --- |
| Cn1cnc(Br)c1C1=CN(c2ncnc3[nH]cnc23)CCS1 | enzyme activity, inhibitor, radiometric | 2 µM | inhibition | 99.2% |
| O=C(Nc1cccnn1)N1CC(C/C=C/c2cncc(Oc3ccc(C(F)(F)F)cn3)n2)C1 | cell-free assay, competition with immobilised ligand | 1 µM | remaining binding | 75% |
| CN(C)C1CCN(CC#Cc2nn(C3CCCC3)c3nc(NCc4ccccc4)ncc23)C1 (stereo not shown) | enzyme activity, inhibitor, FRET | 1 µM | inhibition | 4% |
| COc1cc2ncnc(Nc3ccc(Oc4ccccc4)c(C)c3C)c2cc1OC | enzyme activity, inhibitor | 1 µM | inhibition | 1% |
| N#Cc1cccc(Nc2nc3cc(C(=O)O)ccc3c3cncnc23)c1 | enzyme activity, inhibitor, radiometric | 1 µM | remaining activity | 3% |
| CN1CCC2(CC1)NC(=O)c1c(c3ccc(Cl)c(Cl)c3n1C)C2C#N (racemic) | thermal stability, DSF | 10 µM | ΔTm | 1 °C |
| CC1=C(C#N)[C@@H](c2ccc3[nH]nc(C)c3c2)C(C#N)=C(c2ccc(Cl)cc2)N1 | cell-free assay, competition with immobilised ligand | 1 µM | remaining binding | 100% |
| O=C(O)c1ccc2c(c1)nc(NCCc1cccc(Cl)c1)c1ncncc12 | enzyme activity, inhibitor, radiometric | 1 µM | remaining activity | 44% |
| Cc1c(NC(=O)c2cc(C(N)=O)nc3cc(F)ccc23)c(C(F)(F)F)nn1Cc1ccc(C(C)(C)C)cc1 | cell-free assay, competition with immobilised ligand | 1 µM | remaining binding | 100% |
| Cc1ccc(C(=O)Nc2ccc(CN3CCN(C)CC3)c(C(F)(F)F)c2)cc1C#Cc1cnc2cccnn12 | cell-free assay | 23.5 nM | remaining signal | 81% |
| CNCc1ccccc1-c1csc([C@H](C)Nc2nc(C)nc3cc(OC)c(OC)cc23)c1 | cell-free assay, competition with immobilised ligand | 1 µM | remaining binding | 80% |
| O=C1NC(=O)c2cc(Nc3ccc(F)cc3)c(Nc3ccc(F)cc3)cc21 | cell-free assay | 0.5 µM | remaining signal | 95.6% |
| O=C(O)c1ccc2c(c1)nc(NCc1ccccc1)c1ncncc12 | enzyme activity, inhibitor, radiometric | 1 µM | remaining activity | 61% |
| Cn1c2c(Cl)c(Cl)ccc2c2cn[nH]c(=O)c21 | thermal stability, DSF | 10 µM | ΔTm | 1.3 °C |
| CCN(CC)CCNC(=O)c1c(C)[nH]c(/C=C2\C(=O)Nc3ccc(F)cc32)c1C | cell-free assay | 0.5 µM | remaining signal | 56.9% |
